Tests used:
[1] = target: T1, Cholesterol side-chain cleavage enzyme, mitochondrial (cytochrome P450scc) (Bos taurus, UniProt P00189); experiment: Inhibition of Bovine adrenal cholesterol side chain cleavage cytochrome P450 at 50 ug/mL; details: cattle
T1 sequence (P00189 whole entry): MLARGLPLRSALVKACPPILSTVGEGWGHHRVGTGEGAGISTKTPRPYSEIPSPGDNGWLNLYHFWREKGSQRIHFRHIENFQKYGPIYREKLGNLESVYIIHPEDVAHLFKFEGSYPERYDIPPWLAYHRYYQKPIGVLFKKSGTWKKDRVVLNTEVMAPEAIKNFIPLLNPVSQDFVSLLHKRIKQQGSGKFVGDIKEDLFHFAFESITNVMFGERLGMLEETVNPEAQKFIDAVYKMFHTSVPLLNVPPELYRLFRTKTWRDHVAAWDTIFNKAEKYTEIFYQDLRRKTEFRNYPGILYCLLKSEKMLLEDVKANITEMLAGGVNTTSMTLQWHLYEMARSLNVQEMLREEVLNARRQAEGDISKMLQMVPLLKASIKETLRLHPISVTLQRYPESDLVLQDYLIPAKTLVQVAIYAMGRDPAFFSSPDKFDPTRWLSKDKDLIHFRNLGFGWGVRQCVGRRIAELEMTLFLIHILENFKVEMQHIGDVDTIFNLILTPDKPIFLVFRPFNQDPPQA
Method in brief: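 Bovine adrenal CSCC enzyme (cholesterol to pregnenolone) preparation. Inhibitor at 50 μg/mL, the highest concentration tested. Result is percent inhibition relative to uninhibited control, as the mean of two determinations (variability <10%).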

[2] = target: T2, Aromatase (Homo sapiens, UniProt P11511)
T2 sequence (P11511 whole entry): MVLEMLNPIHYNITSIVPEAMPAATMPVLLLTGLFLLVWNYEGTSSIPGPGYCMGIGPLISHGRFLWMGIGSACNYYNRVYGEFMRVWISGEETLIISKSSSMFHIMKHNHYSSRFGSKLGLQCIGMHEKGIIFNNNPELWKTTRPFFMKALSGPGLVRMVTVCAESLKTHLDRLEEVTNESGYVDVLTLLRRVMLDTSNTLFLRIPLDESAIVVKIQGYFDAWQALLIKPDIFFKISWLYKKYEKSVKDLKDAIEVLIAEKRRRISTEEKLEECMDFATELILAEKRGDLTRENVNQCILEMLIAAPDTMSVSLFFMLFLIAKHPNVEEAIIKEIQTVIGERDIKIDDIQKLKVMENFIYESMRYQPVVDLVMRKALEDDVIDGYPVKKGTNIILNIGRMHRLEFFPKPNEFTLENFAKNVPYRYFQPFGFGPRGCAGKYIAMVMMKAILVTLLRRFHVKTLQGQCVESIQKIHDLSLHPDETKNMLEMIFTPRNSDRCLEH

[3] = target: T2, Aromatase; remark: listed apart in the source
[4] = target: T2, Aromatase; remark: listed apart in the source
[5] = target: T2, Aromatase; experiment: Inhibition of Cytochrome P450 19A1 at 20 ug/mL
Method in brief: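 Human placental aromatase preparation. Inhibitor at 20 μg/mL. Result is percent inhibition of androgen aromatization relative to control.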

For `CCC1(c2ccc(N)cc2)CC(=O)NC1=O` (stereo not given), the inhibition at 50 ug/mL [1] was 38%, the IC50 [2] was 13.5 µM and the IC50 [3] was 8.4 µM. The Ki [4] was 1 µM.
`CN1C(=O)CC(c2ccc(N)cc2)C1=O` (stereo not given) showed an inhibition at 50 ug/mL [1] of 30%, an IC50 [2] of 16.6 µM and an IC50 [3] of 10 µM. For the same compound, the Ki [4] was 1.75 µM.
For `NC(=O)CCc1ccc([N+](=O)[O-])cc1`, the inhibition at 50 ug/mL [1] was 28% and the inhibition at 20 µg/mL [5] was 8%.
`CCC1(c2ccc(N)cc2)CCC(=O)NC1=O` (stereo not given) [AMINOGLUTETHIMIDE] gave an inhibition at 50 ug/mL [1] of 83%.
For `CC1(c2ccc(N)cc2)CC(=O)NC1=O` (stereo not given), the inhibition at 50 ug/mL [1] was 0%, the IC50 [2] was 12.5 µM and the IC50 [3] was 10 µM. For the same compound, the Ki [4] was 0.8 µM.
`CN1C(=O)CC(C)(c2ccc(N)cc2)C1=O` (stereo not given) gave an inhibition at 50 ug/mL [1] of 30%, an IC50 [2] of 15.7 µM and an IC50 [3] of 10 µM. It also gave a Ki [4] of 1.75 µM.
Compound `Nc1ccc(C2CC(=O)NC2=O)cc1` (stereo not given) has an inhibition at 50 ug/mL [1] of 30%, an IC50 [2] of 20 µM and an IC50 [3] of 10.2 µM.
With `NC(=O)CCc1ccc(N)cc1` the inhibition at 50 ug/mL [1] was 19% and the inhibition at 20 µg/mL [5] was 38%.
Compound `CCC1(c2ccc(N)cc2)CC(=O)N(C)C1=O` (stereo not given) has an inhibition at 50 ug/mL [1] of 0%.

Reference: ChEMBL document CHEMBL1123156 (J Med Chem, 1986)
